High-throughput results as filed in PubChem.
Rows were chosen to be rich in hits. Some 2% of all compounds tested hit in one or more screens of this group.
core dimer inh: HCV core protein dimerization inhibition | inhibition, % at 5 µM | 300,000 compounds, 0.33% hits | TR-FRET GST/Flag-core106 dimerization, 1536-well | AID 1899;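 active means inhibition above the mean of all tested compounds plus 3 SD, set per screening campaign, cut at about 45% in these data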
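Material: GST/Flag-tagged HCV core106 proteins. Incubation: 4 h, 22.5 °C incubation. Read-out basis: inhibition (%) from 671 over 617 nm ratio. Measured by: TR-FRET, excitation 340 nm, emission 617 and 671 nm.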
FID counter: displaces DNA intercalator in HCV helicase counter-screen; DNA fluorescent intercalator displacement, fluorescence; inhibition, % at 7.9 µM; 290,000 compounds, 0.17% hits; in the data active means inhibition above about 37%;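 further: 0% = vehicle and 100% = reference compound; higher means more ethidium bromide displaced from hairpin DNA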
HCV NS3 hel inh: inhibitors of Hepatitis C virus NS3 helicase; AID 1800; inhibition, % at 10.9 µM; NS3 helicase DNA unwinding, Cy5 molecular beacon fluorescence; 290,000 compounds, 0.56% hits;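 active means inhibition above the mean of all tested compounds plus 3 SD, set per campaign, cut at about 35% in these data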;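 further: 0% = DMSO wells and 100% = thioflavine S control wells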
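Control set: DMSO versus 110 µM thioflavine S; Material: NS3 helicase fragment of HCV; Measured by: Cy5 fluorescence at 0 and 60 min, beacon hairpin quenching; Read-out basis: percent inhibition from t60/t0 fluorescence ratio; Times: reaction time 60 min, 25 °C; Repeats: single replicate; Compound dosing: single dose, 10.9 µM nominal final, DMSO 0.8% final.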
MLLE-PAM2 inh: blocks PAM2 peptide binding to the PABP1 MLLE domain | AID 588489 | inhibition, % at 20 µM | GST-MLLE / FITC-PAM2 fluorescence polarization | 360,000 compounds, 0.36% hits | P11940; in the data active means inhibition above about 35%, passing the limit was not always enough;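 further: plate controls were DMSO wells with GST-MLLE for no effect and wells lacking GST-MLLE protein for full effect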
eIF4H inh: inhibitors of RNA binding by human eIF4H | Q15056 | eIF4H fluorescence polarization binding assay | inhibition, % at 35 µM | 290,000 compounds, 0.94% hits | AID 2012;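 further: calls also rest on retests at 20 µM and on dose response follow-up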
PABP FP inh: blocks human PABP binding to poly(A) RNA | fluorescence polarization | AID 2014 | inhibition, % at 35 µM | 290,000 compounds, 1% hits | P11940;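 further: calls also rest on retests at 20 µM and on dose response follow-up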
Active calls of the source: *; . = no result shown; + = active, no number. Unless noted, how the calls were made is not given here.

SMILES | core dimer inh | FID counter | HCV NS3 hel inh | MLLE-PAM2 inh | eIF4H inh | PABP FP inh
CCOC(=O)CSc1c(-c2ccccc2)c2cc(Cl)ccc2[nH]c1=O | -15 | -6 | -2 | 5 | + | 60
COc1ccccc1N1CCN(/N=C/c2c(C)nn(-c3ccccc3)c2C)CC1 | 4 | -26 | 22 | 41* | -6 | -9
Cc1nn(-c2ccccc2)c(C)c1C(=O)OC/C(O)=C(\C#N)c1nc2ccccc2[nH]1 | 67* | -30 | -9 | -40 | 14 | 30
Cc1nc2c(OCc3ccc(C(F)(F)F)cc3)cccn2c1N(C)Cc1cccs1 | . | . | . | -8 | . | .
C/C=C/c1ccc(OCCCCNCc2ccco2)c(OC)c1 | 0 | 21 | -20 | 1 | 8.0* | 84*
Cc1ccc(S(=O)(=O)Nc2ccc(Nc3nccn4c(-c5cccc(OC(F)(F)F)c5)cnc34)cc2)cc1 | . | . | . | -24 | . | .
COc1cc2ccc3c(CCN(C)C)cc(OC)c(OC)c3c2cc1OC | 2 | 2 | -5 | -54 | -7 | 58*
Cn1cc(/C=N/NC(=O)c2cc3cc(Br)ccc3o2)c2ccccc21 | 0 | -9 | -10 | -95 | 20 | 36
CCCCN1C2=C(C(=O)CCC2)C(c2ccc(Cl)c(Cl)c2)C2=C1c1ccccc1C2=O (centres undefined) | 16 | -7 | -1 | 38 | 90* | 92*
Nc1ncnc(N2CCOCC2)c1N | -4 | -1 | 8 | -1 | 87* | +
CC(=O)N1C[C@H]2CON(C)[C@H]2C[C@H]1c1ccccc1 | . | . | . | 5 | . | .
CCOC(=O)c1c(NC(=O)C(Sc2ccccc2)c2ccccc2)sc(C(N)=O)c1C (centres undefined) | 13 | -3 | -1 | 19 | -10 | 2
Oc1cccc(NC(=S)N=Nc2c(O)[nH]c3ccccc23)c1 | -3 | 4 | 22 | 38* | 3 | 9
CCC(=O)/C=C1/Sc2ccc(OC)cc2N1CCO | -3 | 7 | -4 | 45* | -6 | 8
COc1cccc(/C=N/Nc2nc3ccccc3n3cnnc23)c1O | -7 | 4 | -10 | -6 | 28 | -2
CC(C1SC(=S)NC1=O)C1SC(=S)NC1=O (centres undefined) | . | . | . | 6 | . | .
O=C(N/N=C/c1ccc([N+](=O)[O-])o1)c1cc(-c2ccncc2)nc2ccccc12 | -1 | -14 | 25 | 0 | 68* | 20*
Cc1ccc2c(c1)NC(c1cccs1)C1=C(CC(C)(C)CC1=O)N2 (centres undefined) | -5 | -11 | -2 | 6 | 86* | 11*
Cc1ccc(/C=N/NC(=O)Cn2cnc3ccccc32)cc1 | 1 | -7 | -2 | -4 | 89* | 0.3*
O=C(Nc1nc2ccc(F)cc2s1)C1CCN(S(=O)(=O)c2cc([N+](=O)[O-])ccc2Cl)CC1 | 46* | 7 | 4 | -13 | 22 | -10
CCCn1c(CCC(=O)O)ccc1-c1ccc(OC)cc1 | 46* | -19 | 21 | -25 | 53* | 62*
COc1cc(CN2CCC(CO)(Cc3cccc(C(F)(F)F)c3)CC2)ccc1F | -3 | 31 | -28 | 6 | -2 | 3
CC(=O)Nc1ccc(SCCN2CC[C@@H](C(C)(C)C)CCC2=O)cc1 | . | . | . | 41* | . | .
Cc1cc(C)c(NC(=O)C2CCCN2CCOC(=O)c2cccc([N+](=O)[O-])c2)c(C)c1 (centres undefined) | 0 | -16 | -7 | 10 | + | 67*
CCOC(=O)N1CCN(C(=O)CSCc2nc(-c3ccccc3F)oc2C)CC1 | 3 | -37 | -2 | 45* | 1 | -5
Cc1cc(C(=O)N2CCC2(C)C(=O)NS(=O)(=O)c2cccc(OC(F)F)c2)nn1C (centres undefined) | . | . | . | 9 | . | .
NS(=O)(=O)c1ccc(CCNC(=O)CSc2nc3ccccc3c(=O)n2CC2CCCO2)cc1 (centres undefined) | -2 | -23 | 5 | -8 | 3 | -12
CC(C(=O)NCCSCc1cccc(Cl)c1)N(c1ccccc1)S(C)(=O)=O (centres undefined) | -9 | -37 | -14 | -2 | -11 | 4
COc1ccc2[nH]c3c(=O)n(CCCCC(=O)NCCN4CCCC4)c(=S)[nH]c3c2c1 | -3 | 6 | -51 | 19 | 12 | -5
